From PubChem
Compounds with a hit are over-represented: about 3.6% of the library has one in this group of screens.
SR-BI uptake up – activators of SR-BI mediated HDL lipid uptake; CHO ldlA[mSR-BI] cells, DiI-HDL uptake fluorescence, 3 h; 100 = double the neutral-control signal; activation, % at 12.5 µM; 320,000 compounds, 0.096% hits;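 active = mean replicate activation of at least 60% and every replicate at or above 60%; inconclusive = mean or all-replicate condition met, but not both; inactive = mean below 60% and not all replicates reaching 60%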;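 also: 0% = median plate neutral-control signal and 100% = twice that signal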
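Test system: SR-BI-overexpressing, LDLR-lacking CHO cells. Measured by: DiI fluorescence, bottom read. Medium: Ham's F12 with 0.5% BSA, HEPES 25 mM, pH 7.4. Timing: 3 h uptake period with compound, 37 °C.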
SR-BI HDL uptake – blocks mouse SR-BI lipid uptake from DiI-HDL; inhibition, % at 12.5 µM; ldlA[mSR-BI] CHO cells, DiI-HDL uptake fluorescence, 3 h; Q61009; 320,000 compounds, 0.96% hits;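 active = mean replicate inhibition of at least 70% and a set share of replicates each scoring 70 or more; inconclusive = meets just one of the two criteria; inactive = fails both criteria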;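 also: 0% = median of neutral control wells and 100% = median of positive control wells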
Target sequence (Q61009 whole entry, looked up): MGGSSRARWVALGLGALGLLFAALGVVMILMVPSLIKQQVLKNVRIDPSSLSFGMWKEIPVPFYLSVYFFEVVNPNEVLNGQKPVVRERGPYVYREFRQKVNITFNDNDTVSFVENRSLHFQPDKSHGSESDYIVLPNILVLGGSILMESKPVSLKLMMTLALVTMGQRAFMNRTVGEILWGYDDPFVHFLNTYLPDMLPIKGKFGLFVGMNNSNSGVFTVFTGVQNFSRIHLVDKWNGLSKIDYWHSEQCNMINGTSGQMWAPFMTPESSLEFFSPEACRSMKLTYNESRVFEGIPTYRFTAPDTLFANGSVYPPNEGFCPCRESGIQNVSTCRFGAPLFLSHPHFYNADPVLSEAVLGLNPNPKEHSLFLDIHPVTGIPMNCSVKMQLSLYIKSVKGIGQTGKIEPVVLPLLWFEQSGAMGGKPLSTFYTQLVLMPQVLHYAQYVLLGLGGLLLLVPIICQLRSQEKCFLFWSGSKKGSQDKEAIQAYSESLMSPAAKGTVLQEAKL
HSF-1 act – increases HSF-1 driven luciferase reporter signal; NIH3T3-HGL HSF-1 luciferase reporter, MG132, 8 h; 100% = twice DMSO control signal; activation, % at 9 µM; 300,000 compounds, 1.7% hits; AID 504408;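 active = mean replicate activation of at least 50% with a set share of replicates each reaching 50%; inconclusive = only one of those two conditions met; inactive = mean below 50% and too few replicates reaching it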;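 also: 0% = median of the neutral control wells and 100% = twice that signal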
Wnt bcat act – Wnt/beta-catenin pathway activation; activation, % at 9.35 µM; Wnt/beta-catenin reporter cell assay, activator, plate reader; 300,000 compounds, 1.2% hits; in the data active = activation above about 30%, passing the limit was not always enough; inconclusive = no clear call, values can overlap the other calls;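 also: 0% = neutral control wells and 100% = positive control wells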
MITF TRPM1 HTS – MITF TRPM1 promoter activation in melanoma cells. 300,000 compounds, 0.75% hits. SK-MEL-5 TRPM1-promoter luciferase, 24 h; % of positive control, neutral wells = 0. activation, % at 12.5 µM;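 active = mean activation of at least 80% with every replicate also reaching 80%; inconclusive = mean reaches 80% but some replicate falls short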;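 also: 0% = neutral control wells and 100% = parthenolide positive control wells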
An asterisk follows results filed as active; ? = inconclusive; / = no result shown.

SMILES | SR-BI uptake up | SR-BI HDL uptake | HSF-1 act | Wnt bcat act | MITF TRPM1 HTS
COc1ccc(NC(=O)c2cccnc2SC)cc1OC | 1 | -1 | 4 | 35* | 15
CCn1cnc2sc(-c3ccccc3)cc2c1=O | -12 | 12 | 50 | 19 | 45
CCOC(=O)c1sc(NC(=O)COc2ccc3c(c2)OCO3)nc1C | / | / | -1 | 1 | /
COc1ccccc1-c1cn(CC[C@H]2CC[C@@H](NS(=O)(=O)c3ccccc3C)[C@@H](CO)O2)nn1 | / | / | / | -3 | /
O=C(c1ccccc1)c1nnc(-c2ccccc2F)o1 | 40 | -40 | 35 | 61* | /
Cc1cnc(NC(=O)c2sc(Nc3ccccc3)nc2N)o1 | -5 | 5 | -3 | 38* | /
C[C@@H]1CCCCO[C@H](CN(C)C(=O)C2CCCCC2)[C@@H](C)CN([C@H](C)CO)C(=O)c2cc(NS(=O)(=O)c3cccs3)ccc2O1 | / | / | / | -4 | /
c1ccc(-c2nnc(SCc3ccncc3)o2)cc1 | / | / | / | 1 | /
O=C(NCc1ccc(F)cc1)c1cc(C2CCCN(S(=O)(=O)c3ccccc3)C2)on1 (configuration not stated) | / | / | / | -2 | /
COc1ccccc1C(=O)NCCCNC(=O)c1ccccn1 | 7 | -7 | 79* | -2 | 4
Clc1ccc(COn2nnc3ccccc32)c(Cl)c1 | 9 | -9 | 86* | 22 | 99*
CCc1ccc(C(=O)COC(=O)c2ccccc2OC)cc1 | 14 | -14 | 49 | 50* | 87*
COc1cc(/C=N\NC(=O)c2ccc(-c3ccccc3)cc2)cc(OC)c1O | -92 | 92* | 0 | 9 | 40
COCCNC(=O)c1cc(-c2ccc(-c3ccccc3)cc2)nc2ccccc12 | -30 | 30 | 64* | 9 | 49
Cc1ccc(N(C(=O)c2csnn2)C(C(=O)NC2CCCC2)c2ccncc2)c(C)c1 (configuration not stated) | / | / | 61* | 2 | /
O=C(O)c1ccccc1C(=O)Nc1ccc(Br)c2cccnc12 | -6 | 6 | 51* | 2 | -6
CCCC(=O)Nc1cc(OC)c(OC)cc1C(=O)O | -13 | 13 | 23 | -4 | -7
Cc1ccc(-c2cc3nc(-c4ccccc4)cc(N)n3n2)cc1 | -32 | 32 | 62* | 42* | 64
COC(=O)c1cc2c(c3c4ccccc4n(S(=O)(=O)c4ccccc4)c13)C(=O)N(Cc1ccc(N(C)C)cc1)C2 | / | / | / | -4 | /
Cc1cc(Sc2nc(N)ncc2[N+](=O)[O-])ncn1 | 1 | -1 | 8 | 2 | -28
CCNC(=O)NC(=O)COc1ccccc1C#N | 8 | -8 | 44 | / | 93*
COc1cc(SC)ccc1C(=O)Nc1cc(C)c(OCC(=O)N2CCOCC2)c(C)c1 | -52 | 52 | 32 | 7 | 20
C[C@H]1CN(S(=O)(=O)C(C)(C)C)[C@H](CCO)/C1=C\CCO | / | / | / | 0 | /
NC(=S)NN=C(c1ccccc1)c1ccccc1 | -36 | 36 | -8 | -1 | -10
S=C(NCc1ccco1)N1CCN(c2cccc(Cl)c2)CC1 | -29 | 29 | 54* | -2 | 7
SMILES | SR-BI uptake up | SR-BI HDL uptake | HSF-1 act | Wnt bcat act | MITF TRPM1 HTS
CC1=NN(C(=O)c2ccc(C)cc2)C(O)(C(F)(F)OC(F)(F)F)C1 (configuration not stated) | -89 | 89* | -1 | 6 | /
CC(C)CNC(=O)CSc1ccc(S(=O)(=O)N2CCN(C)CC2)cn1 | 22 | -22 | / | -1 | 2
O=[N+]([O-])c1ccc(Cl)c(/C=N/n2c(COc3ccccc3)n[nH]c2=S)c1 | -6 | 6 | 4 | 2 | -7
CC1=C[C@@H]2[C@H]3C(=O)N(Cc4ccccc4)C(=O)[C@H]3[C@@H]1[C@@H]1O[C@@]3(C(=O)N(C)c4ccccc43)C3=C(CCCC3=O)N21 | / | / | / | 1 | /
Fc1ccc2cc(CCO[C@H]3CCCCO3)ncc2c1 | 19 | -19 | / | 32* | 40
O=C(CNC(=O)c1ccc2c(c1)OCO2)N/N=C/c1cccc([N+](=O)[O-])c1 | -4 | 4 | 5 | -3 | 3
COc1cc(C(=O)c2c(C)c(CCC#N)n3ccccc23)cc(OC)c1OC | -12 | 12 | 11 | -2 | -1
CN(C)/C=C/C(=O)c1cccc(Oc2ncccn2)c1 | 27 | -27 | 72* | -2 | 2
O=C(CSc1nc(-c2ccccc2)cc(C(F)(F)F)n1)NCc1ccco1 | -22 | 22 | 11 | / | 8
CCOc1cc(N2CCOCC2)c(OCC)cc1NC(=O)COC(=O)c1ccccc1C | -59 | 59 | -1 | -3 | 8
CO[C@@H]1CN(C)C(=O)c2cc(NS(=O)(=O)c3ccc(C)cc3)ccc2OC[C@H](C)N(Cc2nccs2)C[C@H]1C | / | / | / | -2 | /
C[C@@H]1CN([C@H](C)CO)C(=O)CCCn2cc(nn2)CO[C@H]1CN(C)S(=O)(=O)c1cccc(C#N)c1 | / | / | / | -1 | /
C/C(=N\NC(N)=S)c1ccccc1 | -86 | 86* | 11 | 4 | 1
Cc1ccc(NCc2cccc(B(O)O)c2)cc1 | 0 | 0 | / | 8 | 1
COc1cc2nc(NC(=O)c3ccccc3)[nH]c(=O)c2cc1OC | -69 | 69 | 3 | -5 | 15
COc1ccccc1Cc1c(-c2ccc(OC)c(OC)c2)nc2c(Cl)cc(C(F)(F)F)cn12 | / | / | / | -3 | /
C=CCNC(=S)NNC(=O)c1cccn(Cc2ccc(Cl)c(Cl)c2)c1=O | -2 | 2 | 81* | -17 | 3
CC(Cc1cccs1)NC(=O)Nc1ccc(Cl)cc1 (configuration not stated) | -6 | 6 | 62* | 58* | 51
Nc1ccc(O)c2c(=O)cc(-c3ccccc3Cl)oc12 | -47 | 47 | 16 | 54* | 109*
O=C(CN1C(=O)S/C(=C\C=C\c2ccccc2)C1=O)Nc1ccc(O)cc1 | -25 | 25 | 59* | / | 5
COc1ccc(/C=C/C(=O)O/N=C(\N)c2ccccc2)cc1OC | -21 | 21 | 36 | 46* | 40
COc1c(Br)cc(Br)cc1C(=O)O | 1 | -1 | 112* | / | /
CC(C)N(C(C)C)S(=O)(=O)c1ccc(Cl)nc1 | 7 | -7 | 5 | -1 | -14
O[C@@H]1CN(Cc2cccs2)[C@@H](c2ccccc2)C[C@H]1n1cc(C2CC2)nn1 | / | / | / | 0 | /
Cc1cc(C)cc(NC(=O)CCn2cnc3cc(C)c(C)cc32)c1 | -10 | 10 | -2 | 38* | 10
Cc1ccc(-c2nc3ccccc3[nH]2)s1 | 33 | -33 | 51* | / | 61
O=C(c1ccc(N2CCOCC2)cc1)c1cccs1 | 16 | -16 | 27 | 42* | /
COc1ccc(CNC(=O)c2cc(C3CC3)nc3c2cnn3C(C)C)cc1 | -31 | 31 | / | -4 | 1
COc1ccc(CC(N)c2csc(NC(=O)Nc3ccccc3-c3ccccc3)n2)cc1 (configuration not stated) | / | / | / | -2 | /
COc1cccc(C(C)(O)c2nc(-c3cnn(C)c3)cs2)c1 (configuration not stated) | / | / | / | -2 | /
